Reference: ChEMBL document CHEMBL3856229, “Hybrid Antibiotic Overcomes Resistance in P. aeruginosa by Enhancing Outer Membrane Penetration and Reducing Efflux” (J Med Chem, 2016)
The source made the active and inactive calls. The calls are words filed in the database; no cut-off is given here.

Tests used:
Format in all cases: functional
[1] = system: Pseudomonas aeruginosa; assay: Potentiation of moxifloxacin induced antibacterial activity against multidrug/extremely drug-resistant Pseudomonas aeruginosa isolate PA259-96918 assessed as moxifloxacin MIC at <= […] ug/ml (reference value: […] ug/ml)
[2] = system: Escherichia coli; assay: Antibacterial activity against fluoroquinolone resistant Escherichia coli isolate 98550 harboring beta-lactamase CTX-M-15/OXA-1
[3] = system: Escherichia coli; assay: Antibacterial activity against fluoroquinolone resistant Escherichia coli isolate 80960 harboring beta-lactamase CTX-M-15/TEM-1
[4] = system: Escherichia coli; assay: Antibacterial activity against fluoroquinolone resistant Escherichia coli isolate 80083 harboring beta-lactamase CTX-M-15/OXA-1
[5] = system: Escherichia coli; assay: Antibacterial activity against amikacin-resistant Escherichia coli isolate CAN-ICU 63074 after 24 hrs by microtitre broth dilution method; conditions: isolate CAN-ICU 63074, 24 h
[6] = system: Pseudomonas aeruginosa; assay: Antibacterial activity against Pseudomonas aeruginosa ATCC 27853 after 24 hrs by microtitre broth dilution method; conditions: ATCC 27853, 24 h
[7] = system: Pseudomonas aeruginosa; assay: Antimicrobial activity against Pseudomonas aeruginosa PAO1 assessed as outer membrane damage at 8 ug/ml after 3 to 4 hrs by uranyl acetate staining based transmission electron microscopy
Procedure, shortened: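 PAO1 in Mueller-Hinton broth was exposed to 8 µg/mL at 37 °C (3 h in the legend, 4 h in the text). Untreated cells were the reference. Morphology was imaged by transmission electron microscopy at 75 kV.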

[8] = system: Pseudomonas aeruginosa; assay: Antibacterial activity against pandrug-resistant Pseudomonas aeruginosa isolate 101243 in presence of <= 4 ug/ml of moxifloxacin (reference value: 8 ug/ml)
[9] = system: Escherichia coli; assay: Antibacterial activity against fluoroquinolone resistant Escherichia coli isolate 90789 harboring beta-lactamase KPC-3/TEM-1
[10] = system: Acinetobacter baumannii; assay: Antibacterial activity against Acinetobacter baumannii isolate CAN-ICU 63169 after 24 hrs by microtitre broth dilution method; conditions: isolate CAN-ICU 63169, 24 h
[11] = system: Escherichia coli; assay: Antibacterial activity against of wild-type Escherichia coli isolate 79768
[12] = system: Pseudomonas aeruginosa; assay: Antibacterial activity against Pseudomonas aeruginosa PAO1 assessed as fractional inhibitory concentration index after 18 hrs in presence of erythromycin by checkerboard method
Procedure, shortened: (§1)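 Checkerboard combinations of the hybrid with each partner antibiotic were tested against P. aeruginosa PAO1. Interaction is expressed as the fractional inhibitory concentration (FIC) index: ≤0.5 means synergy, 1–2 no interaction, ≥4 antagonism.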

[13] = system: Stenotrophomonas maltophilia; assay: Antibacterial activity against Stenotrophomonas maltophilia isolate CAN-ICU 62584 after 24 hrs by microtitre broth dilution method; conditions: isolate CAN-ICU 62584, 24 h
[14] = system: Pseudomonas aeruginosa; assay: Antibacterial activity against multidrug-resistant/tobramycin-susceptible Pseudomonas aeruginosa isolate 86053
[15] = system: Pseudomonas aeruginosa; assay: Antibacterial activity against Pseudomonas aeruginosa PAO1 assessed as fractional inhibitory concentration index after 18 hrs in presence of novobiocin by checkerboard method; procedure, shortened: as §1
[16] = system: Pseudomonas aeruginosa; assay: Bactericidal activity against Pseudomonas aeruginosa PAO1 at 2 times MIC up to 24 hrs by time-kill kinetic study
Procedure, shortened: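 PAO1 was grown in MH broth with varying concentrations of the test agent; colistin at its MIC served as comparator. Viable counts (CFU) were followed up to 24 h. There were three independent experiments, and each point is the mean of three determinations ± SEM.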

[17] = system: Pseudomonas aeruginosa; assay: Antibacterial activity against multidrug/extremely drug-resistant Pseudomonas aeruginosa isolate PA264-104354 in presence of <= 4 ug/ml of ciprofloxacin (reference value: 4 ug/ml)
[18] = system: Pseudomonas aeruginosa; assay: Antibacterial activity against Pseudomonas aeruginosa PAO1 assessed as fractional inhibitory concentration index after 18 hrs in presence of trimethoprim by checkerboard method; procedure, shortened: as §1
[19] = system: Pseudomonas aeruginosa; assay: Antibacterial activity against multidrug/extremely drug-resistant Pseudomonas aeruginosa isolate PA264-104354 in presence of <= 4 ug/ml of moxifloxacin (reference value: 4 ug/ml)
[20] = system: Pseudomonas aeruginosa; assay: Potentiation of ciprofloxacin induced antibacterial activity against pandrug-resistant Pseudomonas aeruginosa isolate 101243 assessed as ciprofloxacin MIC at <= […] ug/ml (reference value: 2 ug/ml)
[21] = system: Staphylococcus epidermidis; assay: Antibacterial activity against methicillin-resistant Staphylococcus epidermidis isolate CAN-ICU 61589 after 24 hrs by microtitre broth dilution method; conditions: isolate CAN-ICU 61589, 24 h
[22] = system: Pseudomonas aeruginosa; assay: Antibacterial activity against gentamicin/tobramycin-resistant Pseudomonas aeruginosa isolate CANWARD-2011 96846 after 24 hrs by microtitre broth dilution method; conditions: isolate CANWARD-2011 96846, 24 h
[23] = system: Pseudomonas aeruginosa; assay: Antibacterial activity against Pseudomonas aeruginosa PAO1 assessed as outer membrane permeabilization by measuring increase in 1-N-phenylnaphthylamine measured […] for 4.5 mins by fluorescence assay
Procedure, shortened: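 PAO1 cells received NPN, then the test agent at 50, 32, 16 or 8 µg/mL, added at 120 s. Colistin at 5 µg/mL was the positive control. Uptake was followed as NPN fluorescence. The assay was run in triplicate, and each point is the mean of three determinations ± SEM.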

[24] = system: Escherichia coli; assay: Antibacterial activity against fluoroquinolone resistant Escherichia coli isolate 95882 harboring beta-lactamase KPC-3/TEM-1
[25] = system: Pseudomonas aeruginosa; assay: Antibacterial activity against multidrug-resistant/tobramycin-susceptible Pseudomonas aeruginosa isolate 92014
[26] = system: Enterococcus faecium; assay: Antibacterial activity against Enterococcus faecium ATCC 27270 after 24 hrs by microtitre broth dilution method; conditions: ATCC 27270, 24 h
[27] = system: Pseudomonas aeruginosa; assay: Induction of cytoplasmic membrane depolarization in Pseudomonas aeruginosa PAO1 by DiSC3(5) dye based fluorescence assay
[28] = system: Pseudomonas aeruginosa; assay: Antibacterial activity against multidrug-resistant/tobramycin-susceptible Pseudomonas aeruginosa isolate 80621
[29] = system: Pseudomonas aeruginosa; assay: Antibacterial activity against pandrug-resistant Pseudomonas aeruginosa isolate 91433 in presence of <= 4 ug/ml of ciprofloxacin (reference value: 8 ug/ml)
[30] = system: Pseudomonas aeruginosa; assay: Antibacterial activity against extremely drug-resistant Pseudomonas aeruginosa isolate 104354 infected in Galleria mellonella assessed as larvae survival at 50 mg/kg administered as single dose measured after 24 hrs (reference value: 27 %); conditions: isolate 104354, 24 h
Procedure, shortened: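 Galleria mellonella larvae were infected with 10^6 CFU of XDR P. aeruginosa #104354, resistant to all antipseudomonal classes except colistin. A single injected drug dose was given 2 h post-infection: 50 mg/kg with survival read at 24 h, or 75 mg/kg with survival read at 96 h. Controls were infected untreated larvae and PBS-injected larvae. Two independent experiments of 15 larvae each (n = 30).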

[31] = system: Pseudomonas aeruginosa; assay: Antibacterial activity against Pseudomonas aeruginosa PAO1 assessed as fractional inhibitory concentration index after 18 hrs in presence of ceftazidime by checkerboard method; procedure, shortened: as §1
[32] = system: Pseudomonas aeruginosa; assay: Antibacterial activity against Pseudomonas aeruginosa PAO1 assessed as fractional inhibitory concentration index after 18 hrs in presence of chloramphenicol by checkerboard method; procedure, shortened: as §1
[33] = system: Pseudomonas aeruginosa; assay: Antibacterial activity against multidrug/extremely drug-resistant Pseudomonas aeruginosa isolate PA262-101856 in presence of <= 4 ug/ml of moxifloxacin (reference value: 4 ug/ml)
[34] = system: Pseudomonas aeruginosa; assay: Potentiation of moxifloxacin induced antibacterial activity against pandrug-resistant Pseudomonas aeruginosa isolate 91433 assessed as moxifloxacin MIC at <= […] ug/ml (reference value: 8 to […] ug/ml)

COc1c(N2C[C@@H]3CCCN(CCCCCCCCCCCCO[C@@H]4[C@@H](O[C@H]5O[C@H](CO)[C@@H](O)[C@H](N)[C@H]5O)[C@H](N)C[C@H](N)[C@H]4O[C@H]4O[C@H](CN)[C@@H](O)C[C@H]4N)[C@@H]3C2)c(F)cc2c(=O)c(C(=O)O)cn(C3CC3)c12.Cl.Cl.Cl.Cl.Cl
MIC [1]: < 1 µg/mL
MIC [2]: ≥ 64 µg/mL
MIC [3]: ≥ 64 µg/mL
MIC [4]: ≥ 64 µg/mL
MIC [5]: 4 µg/mL
MIC [6]: 4 µg/mL
Activity [7]: Active
MIC [8]: < 1 µg/mL
MIC [9]: ≥ 64 µg/mL
MIC [10]: 16 µg/mL
MIC [11]: ≤ 2 µg/mL
fractional inhibitory concentration index (FICI) [12]: 0.26
MIC [13]: 32 µg/mL
MIC [14]: 4 µg/mL
fractional inhibitory concentration index (FICI) [15]: 0.12
Activity [16]: Active
MIC [17]: < 0.5 µg/mL
fractional inhibitory concentration index (FICI) [18]: 0.25
MIC [19]: < 1 µg/mL
MIC [20]: 0.06 µg/mL
MIC [21]: 16 µg/mL
MIC [22]: 4 µg/mL
Activity [23]: Dose-dependent effect
MIC [24]: ≥ 64 µg/mL
MIC [25]: 4 µg/mL
MIC [26]: 16 µg/mL
Activity [27]: Dose-dependent effect
MIC [28]: 8 µg/mL
MIC [29]: < 1 µg/mL
survival at 50 mg/kg [30]: 100%
fractional inhibitory concentration index (FICI) [31]: 0.37
fractional inhibitory concentration index (FICI) [32]: 0.15
MIC [33]: < 1 µg/mL
MIC [34]: 0.12 µg/mL
